Data reported in article PMC3776982 (British Journal of Cancer, 2013).
Where two headings read alike, the source gives them in different places.

Experiments:
[1] = tested on: previously treated SCLC patients; assay: Adverse events; type: in vivo, human
Summary of the method: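 Toxicities graded by CTCAE v3.0 in adults with SCLC that had progressed after ≥2 prior chemotherapy regimens, including a platinum one. Paclitaxel 175 mg m−2 was given as a 3-h IV infusion every 3 weeks. Everolimus was given orally once daily (2.5, 5 or 10 mg) over 21-day courses. Patients were assessed weekly during cycle 1, then every 3 weeks.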

breast cancer = conditions: 10 mg everolimus daily, patients with breast cancer; ref Ellard et al, 2009; cited from earlier work
[2] = tested on: previously treated SCLC patients; type: in vivo, human
Summary of the method: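 Open-label 3-level escalation of oral daily everolimus (2.5→5→10 mg) with fixed paclitaxel 175 mg m−2 every 3 weeks; up to six patients per level, no intrapatient escalation. DLT was assessed in cycle 1 and defined as: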

[3] = tested on: small-cell lung cancer (SCLC); assay: Tumour response according to RECIST version 1.1; type: in vivo, human; conditions: + paclitaxel
[4] = Everolimus pharmacokinetics in whole blood; type: in vivo, human
Summary of the method: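 Samples were taken from six expansion-cohort patients at the MTD with paclitaxel, 10 per patient. Post-dose samples were drawn at 1, 2, 4, 6, 12 and 24 h on day 1 of cycle 2. Everolimus was quantified in whole blood by LC-MS/MS after protein precipitation.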

[5] = tested on: small-cell lung cancer (SCLC); assay: Tumour response by phospho-Akt and phospho-S6 expression; type: in vivo, human; conditions: everolimus + paclitaxel
Summary of the method: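 Pretreatment tumour specimens were formalin-fixed and paraffin-embedded, cut into 4 μm sections, deparaffinised in xylene and rehydrated. Sections were immunostained on an autostainer with polymer detection, using rabbit monoclonal phospho-Akt (Ser473) at 1:80 and phospho-S6 (Ser235/236) at 1:200. Tumour response was assessed every two cycles by RECIST 1.1.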

[6] = all everolimus doses (n=20), any grade, + 3-weekly paclitaxel 175 mg m^−2
[7] = everolimus 2.5 mg daily (n=6), grade 1/2, + 3-weekly paclitaxel 175 mg m^−2
[8] = everolimus 2.5 mg daily (n=6), grade 3/4, + 3-weekly paclitaxel 175 mg m^−2
[9] = everolimus 5 mg daily (n=11), grade 1/2, + 3-weekly paclitaxel 175 mg m^−2
[10] = everolimus 5 mg daily (n=11), grade 3/4, + 3-weekly paclitaxel 175 mg m^−2
[11] = everolimus 10 mg daily (n=3), grade 1/2, + 3-weekly paclitaxel 175 mg m^−2
[12] = everolimus 10 mg daily (n=3), grade 3/4, + 3-weekly paclitaxel 175 mg m^−2

CO[C@H]1C[C@@H]2CC[C@@H](C)[C@@](O)(O2)C(=O)C(=O)N2CCCC[C@H]2C(=O)O[C@H]([C@H](C)C[C@@H]2CC[C@@H](OCCO)[C@H](OC)C2)CC(=O)[C@H](C)/C=C(\C)[C@@H](O)[C@@H](OC)C(=O)[C@H](C)C[C@H](C)/C=C/C=C/C=C/1C [everolimus]
20%: Objective response rate ([3]; dose level 2 (everolimus 5 mg daily), 2 out of 10 patients)
16: Neutropenia (number of patients with adverse event) [1, 6]
0.98 to 6.02 h: Tmax ([4]; human, whole blood, po, 5 mg)
6: ALT increased (number of patients with adverse event) [1, 6] | AST increased (number of patients with adverse event) [1, 6] | Anorexia (number of patients with adverse event) [1, 6] | Hyperglycemia (number of patients with adverse event) [1, 7] | Pain (number of patients with adverse event) [1, 9] | Neutropenia (number of patients with adverse event) [1, 10]
level 2: MTD and recommended phase-2 dose (dose level) ([2]; level 2 = everolimus 5 mg daily + 3-weekly paclitaxel 175 mg m^−2)
5 mg: Maximum tolerated dose (MTD) of everolimus ([2]; once daily, in combination with paclitaxel 175 mg m^−2 every 3 weeks)
15: Leukopenia (number of patients with adverse event) [1, 6]
12%: Response rate (breast cancer)
67%: Objective response rate ([3]; dose level 3 (everolimus 10 mg daily), 2 out of 3 patients)
less than 40%: Interpatient coefficient of variation of pharmacokinetic parameters ([4]; all parameters except Cmin, everolimus 5 mg daily with paclitaxel)
2: Anorexia (number of patients with adverse event) [1, 7] | Pain (number of patients with adverse event) [1, 7] | Stomatitis (number of patients with adverse event) [1, 7] | Thrombocytopenia (number of patients with adverse event) [1, 7] | Diarrhoea (number of patients with adverse event) [1, 9] | Hypertriglycemia (number of patients with adverse event) [1, 9] | Itching (number of patients with adverse event) [1, 9] | Vomiting (number of patients with adverse event) [1, 9] | Hyperglycemia (number of patients with adverse event) [1, 11] | Hypertriglycemia (number of patients with adverse event) [1, 11] | Itching (number of patients with adverse event) [1, 11] | Leukopenia (number of patients with adverse event) [1, 11] | Neuropathy (number of patients with adverse event) [1, 11] | Pain (number of patients with adverse event) [1, 11] | Thrombocytopenia (number of patients with adverse event) [1, 11] | Neutropenia (number of patients with adverse event) [1, 12] | Thrombocytopenia (number of patients with adverse event) [1, 12] | Dose-limiting toxicity, cycle 1: Thrombocytopenia (number of patients) [2, 6]
284 ng·h/mL: AUC(0-t) ([4]; human, whole blood, po, 5 mg)
52%: Interpatient coefficient of variation of Cmin ([4]; everolimus 5 mg daily with paclitaxel)
5: Anaemia (number of patients with adverse event) [1, 7] | ALT increased (number of patients with adverse event) [1, 9] | Stomatitis (number of patients with adverse event) [1, 9]
1: Febrile neutropenia (number of patients with adverse event) [1, 6] | Pneumonitis (number of patients with adverse event) [1, 6] | ALT increased (number of patients with adverse event) [1, 7] | AST increased (number of patients with adverse event) [1, 7] | Neuropathy (number of patients with adverse event) [1, 7] | Leukopenia (number of patients with adverse event) [1, 8] | Neutropenia (number of patients with adverse event) [1, 8] | Pneumonitis (number of patients with adverse event) [1, 9] | Anaemia (number of patients with adverse event) [1, 10] | Febrile neutropenia (number of patients with adverse event) [1, 10] | Neuropathy (number of patients with adverse event) [1, 10] | Thrombocytopenia (number of patients with adverse event) [1, 10] | AST increased (number of patients with adverse event) [1, 11] | Anorexia (number of patients with adverse event) [1, 11] | Diarrhoea (number of patients with adverse event) [1, 11] | Neutropenia (number of patients with adverse event) [1, 11] | Stomatitis (number of patients with adverse event) [1, 11] | Hyperglycemia (number of patients with adverse event) [1, 12] | Dose-limiting toxicity, cycle 1: Hyperglycemia (number of patients) [2, 6] | Dose-limiting toxicity, cycle 1: Hyperglycemia (number of patients) [2, 12] | Dose-limiting toxicity, cycle 1: Thrombocytopenia (number of patients) [2, 12]
No objective response: Objective response in phospho-Akt-positive patients ([5]; two patients (one stable and one progressive disease))
None: Patients who experienced DLT in cycle 1 ([2]; dose level 1 (everolimus 2.5 mg daily), six patients, + 3-weekly paclitaxel 175 mg m^−2)
0: Diarrhoea (number of patients with adverse event) [1, 7] | Febrile neutropenia (number of patients with adverse event) [1, 7] | Itching (number of patients with adverse event) [1, 7] | Pneumonitis (number of patients with adverse event) [1, 7] | Vomiting (number of patients with adverse event) [1, 7] | ALT increased (number of patients with adverse event) [1, 8] | AST increased (number of patients with adverse event) [1, 8] | Anaemia (number of patients with adverse event) [1, 8] | Anorexia (number of patients with adverse event) [1, 8] | Diarrhoea (number of patients with adverse event) [1, 8] | Febrile neutropenia (number of patients with adverse event) [1, 8] | Hyperglycemia (number of patients with adverse event) [1, 8] | Hypertriglycemia (number of patients with adverse event) [1, 8] | Itching (number of patients with adverse event) [1, 8] | Neuropathy (number of patients with adverse event) [1, 8] | Pain (number of patients with adverse event) [1, 8] | Pneumonitis (number of patients with adverse event) [1, 8] | Stomatitis (number of patients with adverse event) [1, 8] | Thrombocytopenia (number of patients with adverse event) [1, 8] | Vomiting (number of patients with adverse event) [1, 8] | Febrile neutropenia (number of patients with adverse event) [1, 9] | ALT increased (number of patients with adverse event) [1, 10] | AST increased (number of patients with adverse event) [1, 10] | Anorexia (number of patients with adverse event) [1, 10] | Diarrhoea (number of patients with adverse event) [1, 10] | Hyperglycemia (number of patients with adverse event) [1, 10] | Hypertriglycemia (number of patients with adverse event) [1, 10] | Itching (number of patients with adverse event) [1, 10] | Pain (number of patients with adverse event) [1, 10] | Pneumonitis (number of patients with adverse event) [1, 10] | Stomatitis (number of patients with adverse event) [1, 10] | Vomiting (number of patients with adverse event) [1, 10] | ALT increased (number of patients with adverse event) [1, 11] | Febrile neutropenia (number of patients with adverse event) [1, 11] | Pneumonitis (number of patients with adverse event) [1, 11] | Vomiting (number of patients with adverse event) [1, 11] | ALT increased (number of patients with adverse event) [1, 12] | AST increased (number of patients with adverse event) [1, 12] | Anaemia (number of patients with adverse event) [1, 12] | Anorexia (number of patients with adverse event) [1, 12] | Diarrhoea (number of patients with adverse event) [1, 12] | Febrile neutropenia (number of patients with adverse event) [1, 12] | Hypertriglycemia (number of patients with adverse event) [1, 12] | Itching (number of patients with adverse event) [1, 12] | Leukopenia (number of patients with adverse event) [1, 12] | Neuropathy (number of patients with adverse event) [1, 12] | Pain (number of patients with adverse event) [1, 12] | Pneumonitis (number of patients with adverse event) [1, 12] | Stomatitis (number of patients with adverse event) [1, 12] | Vomiting (number of patients with adverse event) [1, 12] | Dose-limiting toxicity, cycle 1: Hyperglycemia (number of patients) [2, 7] | Dose-limiting toxicity, cycle 1: Thrombocytopenia (number of patients) [2, 7] | Dose-limiting toxicity, cycle 1: Hyperglycemia (number of patients) [2, 8] | Dose-limiting toxicity, cycle 1: Thrombocytopenia (number of patients) [2, 8] | Dose-limiting toxicity, cycle 1: Hyperglycemia (number of patients) [2, 9] | Dose-limiting toxicity, cycle 1: Thrombocytopenia (number of patients) [2, 9] | Dose-limiting toxicity, cycle 1: Hyperglycemia (number of patients) [2, 10] | Dose-limiting toxicity, cycle 1: Hyperglycemia (number of patients) [2, 11] | Dose-limiting toxicity, cycle 1: Thrombocytopenia (number of patients) [2, 11]
17%: Objective response rate ([3]; dose level 1 (everolimus 2.5 mg daily), one out of 6 patients)
10: Pain (number of patients with adverse event) [1, 6] | Anaemia (number of patients with adverse event) [1, 9]
1/3: Response in phospho-S6-negative group (responders/patients) [5] | Response in phospho-S6-positive group (responders/patients) [5]
8: Stomatitis (number of patients with adverse event) [1, 6]
9: Hyperglycemia (number of patients with adverse event) [1, 9]
4: Itching (number of patients with adverse event) [1, 6] | Leukopenia (number of patients with adverse event) [1, 7] | AST increased (number of patients with adverse event) [1, 9] | Leukopenia (number of patients with adverse event) [1, 9] | Leukopenia (number of patients with adverse event) [1, 10]
24.4 ng/mL: Cmax ([4]; human, whole blood, po, 5 mg)
3: Diarrhoea (number of patients with adverse event) [1, 6] | Hypertriglycemia (number of patients with adverse event) [1, 7] | Neutropenia (number of patients with adverse event) [1, 7] | Anorexia (number of patients with adverse event) [1, 9] | Neuropathy (number of patients with adverse event) [1, 9] | Neutropenia (number of patients with adverse event) [1, 9] | Thrombocytopenia (number of patients with adverse event) [1, 9] | Anaemia (number of patients with adverse event) [1, 11]
two objective responses: Objective responses in patients with phospho-Akt-negative tumours ([5]; four patients)
